Experimental data as given in ChEMBL document CHEMBL1139014, “Stereochemical sensitivity of the human UDP-glucuronosyltransferases 2B7 and 2B17” (J Med Chem, 2006).

Legend:
UGT2B17 = target: T1, UGT2B17 (Homo sapiens, UniProt O75795); assay: (§1) Inhibition of UGT2B17; conditions: human; read-out: Imax
T1 sequence (O75795 whole entry): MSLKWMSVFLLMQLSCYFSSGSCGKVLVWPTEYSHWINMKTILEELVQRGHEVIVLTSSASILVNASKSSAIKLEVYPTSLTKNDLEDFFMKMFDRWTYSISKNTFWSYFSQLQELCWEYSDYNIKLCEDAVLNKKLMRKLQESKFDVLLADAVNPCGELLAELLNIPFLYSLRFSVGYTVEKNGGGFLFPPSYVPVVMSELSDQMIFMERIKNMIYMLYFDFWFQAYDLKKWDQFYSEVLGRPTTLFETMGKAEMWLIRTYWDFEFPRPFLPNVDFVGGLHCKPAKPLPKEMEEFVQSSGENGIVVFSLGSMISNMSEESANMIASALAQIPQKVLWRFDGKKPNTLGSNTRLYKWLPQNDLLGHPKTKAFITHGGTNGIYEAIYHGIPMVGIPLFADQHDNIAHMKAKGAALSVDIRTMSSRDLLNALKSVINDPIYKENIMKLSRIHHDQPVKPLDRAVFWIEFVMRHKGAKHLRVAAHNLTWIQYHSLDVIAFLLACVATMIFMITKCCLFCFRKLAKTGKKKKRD
Procedure, shortened: (§2)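 IC50 against UGT2B17-catalyzed glucuronidation of scopoletin, using His-tagged enzyme from insect cells at 0.1 µg/µL. Scopoletin was 300 µM (its Km) with inhibitor at 10–1000 µM. For poorly soluble aliphatic alcohols, inhibitor was 5–100 µM and scopoletin 50 µM. Buffer was 5.0 mM phosphate pH 7.4 with MgCl2 and saccharic lactone. UDPGlcA 5.0 mM; 15 min at 37 °C. Scopoletin glucuronide was read by HPLC fluorescence and fitted to the two-parameter Hill equation.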

[1] = target: T2, UDP-glucuronosyltransferase 2B17 (Homo sapiens, UniProt O75795); assay: as §1; procedure, shortened: as §2
T2 sequence (O75795 whole entry): T1 sequence (O75795 whole entry)

UGT2B7 = target: T3, UGT2B7 (Homo sapiens, UniProt P16662); assay: (§3) Inhibition of UGT2B7; conditions: human; read-out: Imax
T3 sequence (P16662 whole entry): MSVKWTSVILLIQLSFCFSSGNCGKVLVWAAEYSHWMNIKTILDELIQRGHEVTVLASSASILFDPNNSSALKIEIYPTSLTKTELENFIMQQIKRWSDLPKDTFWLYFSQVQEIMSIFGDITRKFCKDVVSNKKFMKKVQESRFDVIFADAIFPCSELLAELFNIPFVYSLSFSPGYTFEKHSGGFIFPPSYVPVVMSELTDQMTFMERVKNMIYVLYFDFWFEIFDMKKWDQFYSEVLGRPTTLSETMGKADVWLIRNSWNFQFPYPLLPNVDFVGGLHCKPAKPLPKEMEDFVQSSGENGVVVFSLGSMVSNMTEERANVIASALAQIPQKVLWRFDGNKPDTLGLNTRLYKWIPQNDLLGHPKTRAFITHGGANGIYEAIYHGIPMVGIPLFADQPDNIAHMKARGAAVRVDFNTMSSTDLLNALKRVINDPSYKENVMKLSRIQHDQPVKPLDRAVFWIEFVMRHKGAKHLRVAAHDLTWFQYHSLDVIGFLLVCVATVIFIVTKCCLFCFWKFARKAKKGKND

[2] = target: T4, UDP-glucuronosyltransferase 2B7 (Homo sapiens, UniProt P16662); assay: as §3
T4 sequence (P16662 whole entry): T3 sequence (P16662 whole entry)

[3] = target: T4, UDP-glucuronosyltransferase 2B7; assay: Competitive inhibition of UGT2B7-catalyzed scopoletin glucuronidation; type: functional
Procedure, shortened: (§4)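 Recombinant human UGT2B7 from baculovirus-infected insect cells, 0.1 µg/µL, in 5.0 mM phosphate (pH 7.4), 10 mM MgCl2 and 5.0 mM saccharic acid-1,4-lactone. Racemates were tested at three concentrations bracketing Kic estimated by Cheng-Prusoff. Scopoletin was 100–2000 µM. After 5 min preincubation at 37 °C, 5.0 mM UDPGlcA was added and the reaction ran 15 min. Glucuronide was read by HPLC fluorescence (ex 335/em 455 nm). Mechanism came from simultaneous nonlinear regression.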

[4] = target: T2, UDP-glucuronosyltransferase 2B17; assay: Non competitive inhibition of UGT2B17-catalyzed scopoletin glucuronidation; type: functional
Procedure, shortened: (§5)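 His-tagged human UGT2B17 expressed in insect cells, 0.1 µg/µL, in 5.0 mM phosphate (pH 7.4) with 10 mM MgCl2 and 5.0 mM saccharic acid-1,4-lactone. Initial velocities were taken at scopoletin 100, 250, 500, 1000 and 2000 µM, with racemic inhibitors at three levels bracketing Kic estimated by Cheng-Prusoff. UDPGlcA (5.0 mM final) started the reaction after 5 min preincubation at 37 °C; run 15 min. Scopoletin glucuronide was measured by HPLC fluorescence. Inhibition mechanism was fitted by simultaneous nonlinear regression.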

[5] = target: T4, UDP-glucuronosyltransferase 2B7; assay: Non competitive inhibition of UGT2B7-catalyzed scopoletin glucuronidation; type: functional; procedure, shortened: as §4
[6] = target: T2, UDP-glucuronosyltransferase 2B17; assay: Competitive inhibition of UGT2B17-catalyzed scopoletin glucuronidation; type: functional; procedure, shortened: as §5

Row | Emax (UGT2B17) [%] | IC50 [1] [µM] | Emax (UGT2B7) [%] | IC50 [2] [µM] | Ki [3] [µM] | Ki [4] [µM] | Ki [5] [µM] | Ki [6] [µM] | Structure (SMILES)
1 | 58.3 | 728 | 64.4 | 540 | – | – | – | – | Cc1ccc2c(c1)[C@@H](O)CC2
2 | 78.8 | 242 | 73.6 | 337 | – | – | – | – | O[C@@H]1CCCc2ccccc21
3 | 13.1 | 703 | 19.8 | 344 | – | – | – | – | C[C@@H](O)c1c2ccccc2cc2ccccc12
4 | 89.1 | 132 | 80.2 | 301 | – | – | – | – | COc1cccc2c1CCC[C@@H]2O
5 | 90.5 | 98 | 83.5 | 166 | – | – | – | – | Cc1cc(C)c2c(c1)[C@@H](O)CCC2
6 | 69.3 | 448 | 65.8 | 507 | – | – | – | – | O[C@@H]1CCOc2ccccc21
7 | 76.1 | 374 | 67.8 | 489 | – | – | – | – | O[C@H]1CCCc2ccccc21
8 | 16.7 | 578 | – | – | – | – | – | – | C[C@@H](O)c1ccc2ccccc2c1
9 | 72.6 | 365 | 83.5 | 225 | – | – | – | – | Cc1ccc2c(c1)[C@H](O)CCO2
10 | 77.4 | 305 | 62.5 | 651 | – | – | – | – | O=[N+]([O-])c1ccc2c(c1)[C@@H](O)CCC2
11 | 18.9 | 389 | 41.9 | 130 | – | – | – | – | C[C@@H](O)c1cccc2ccccc12
12 | 61.7 | 608 | 86.4 | 179 | – | – | – | – | Cc1cccc2c1CC[C@@H]2O
13 | 63.4 | 545 | 67.3 | 513 | – | – | – | – | O[C@H]1CCc2ccccc21
14 | 80.4 | 216 | 77.2 | 351 | – | – | – | – | COc1ccc2c(c1)[C@@H](O)CCC2
15 | 65.3 | 517 | 77.1 | 275 | – | – | – | – | O[C@@H]1CCc2ccccc21
16 | 60.1 | 682 | 76 | 317 | – | – | – | – | Cc1cccc2c1CC[C@H]2O (racemic)
17 | – | – | – | – | 301 | 1440 | 624 | 427 | Cc1ccc2c(c1)C(O)CC2 (racemic)
18 | 74.8 | 319 | 68.7 | 518 | – | – | – | – | O[C@H]1CCOc2ccccc21 (racemic)
19 | – | – | – | – | 113 | 608 | 258 | 201 | Cc1ccc2c(c1)C(O)CCO2 (racemic)
20 | 11.1 | 606 | 17.7 | 532 | – | – | – | – | C[C@H](O)c1c2ccccc2cc2ccccc12 (racemic)
21 | 9.12 | 657 | – | – | – | – | – | – | C[C@H](O)c1ccc2ccccc2c1 (racemic)
22 | 84.7 | 162 | 80.4 | 284 | – | – | – | – | COc1ccc2c(c1)[C@H](O)CCC2 (racemic)
23 | – | – | – | – | 101 | 190 | 192 | 57.8 | Cc1cc(C)c2c(c1)C(O)CCC2 (racemic)
24 | 14.3 | 537 | 31.8 | 214 | – | – | – | – | C[C@H](O)c1cccc2ccccc12 (racemic)
25 | 69.6 | 489 | 71.2 | 394 | – | – | – | – | Cc1ccc2c(c1)[C@H](O)CC2 (racemic)
26 | 88.9 | 112 | 76.5 | 366 | – | – | – | – | COc1cccc2c1CCC[C@H]2O (racemic)
27 | 83.5 | 217 | 61.9 | 599 | – | – | – | – | O=[N+]([O-])c1ccc2c(c1)[C@H](O)CCC2 (racemic)
28 | 75.3 | 325 | 85 | 182 | – | – | – | – | Cc1ccc2c(c1)[C@@H](O)CCO2 (racemic)
29 | 87.8 | 144 | 85.7 | 158 | – | – | – | – | Cc1cc(C)c2c(c1)[C@H](O)CCC2 (racemic)
